Published values of several laboratories.
Protocols differ between the studies behind these lines.
TPR: Trypanothione reductase (TPR, Trypanosoma cruzi, UniProt P28593)
NPSR1: Neuropeptide S receptor (NPSR1, Homo sapiens, UniProt Q6W5P4)
GRM3: Metabotropic glutamate receptor 3 (GRM3, Homo sapiens, UniProt Q14832)
PTPN12: Tyrosine-protein phosphatase non-receptor type 12 (PTPN12, Homo sapiens, UniProt Q05209)
Aldo-keto reductase family 1 member A1: Aldo-keto reductase family 1 member A1 (Rattus norvegicus, UniProt P51635)
SLC6A2: Sodium-dependent noradrenaline transporter (SLC6A2, Homo sapiens, UniProt P23975)
Dual specificity calcium/calmodulin-dependent 3',5'-cyclic nucleotide phosphodiesterase 1B: Dual specificity calcium/calmodulin-dependent 3',5'-cyclic nucleotide phosphodiesterase 1B (Homo sapiens, UniProt Q01064)
Fructose-1,6-bisphosphatase 1 G27P: Fructose-1,6-bisphosphatase 1 (Mus musculus, UniProt Q9QXD6, G27P)

Compound	target	read-out	mode	method	pH	notes	IC50 [µM]
CCN(CC)CCn1c(=N)n(CC(=O)c2ccc(C)cc2)c2ccccc21	TPR	enzyme activity	inhibitor				≤ 10
N=c1c2c(ncn1-c1ccccc1)Oc1ccc3ccccc3c1C2c1ccc2c(c1)CCO2 (centres unmarked)	NPSR1	cAMP	antagonist	TR-FRET			3.07
CCN(CC)CCOc1ccc2c(c1)C(=O)c1cc(OCCN(CC)CC)ccc1-2	Cholinesterase (BCHE, Homo sapiens, UniProt P06276)	enzyme activity	inhibitor				> 50
CN(C)CCCN1c2ccccc2Sc2ccc(Cl)cc21	TPR	enzyme activity	inhibitor	absorbance			6.32
Cc1cnc(-c2ccc(-c3ccc(NC(=O)Nc4c(F)cc(F)cc4F)cc3F)c3c2C(=O)NC3)[nH]1	Serine/threonine-protein kinase/endoribonuclease IRE2 (ERN2, Homo sapiens, UniProt Q76MJ5)	enzyme activity	inhibitor				0.0148
COc1ccc(-c2cc(C(N)=O)ncc2OCc2noc(C)n2)c(F)c1	GRM3	ion flux	antagonist				> 10
O=C(O)c1cc(O)c2c(c1)[C@H]([C@H]1c3cc(C(=O)O)cc(O)c3C(=O)c3c(O[C@@H]4O[C@H](CO)[C@@H](O)[C@H](O)[C@H]4O)cccc31)c1cccc(O[C@@H]3O[C@H](CO)[C@@H](O)[C@H](O)[C@H]3O)c1C2=O	PTPN12	enzyme activity	inhibitor				0.2
COc1ccc2nc(/N=C3/NC(=O)C(=Cc4ccc(O)cc4)S3)sc2c1	Aldo-keto reductase family 1 member A1	enzyme activity	inhibitor	absorbance	pH 7.2		1.24
Fc1ccc(C(c2ccc(F)cc2)c2nnnn2CCCCN2CCC(Cc3ccccc3)CC2)cc1	SLC6A2	transporter uptake	inhibitor				0.298
Cc1nn2c(-c3c(C)nn(C)c3-c3ccc(C(F)(F)F)cc3)nc(CO)c2c(=O)[nH]1	Dual specificity calcium/calmodulin-dependent 3',5'-cyclic nucleotide phosphodiesterase 1B	enzyme activity	inhibitor				5.26
O=P(O)(O)OC[C@H]1O[C@@](CO)(OP(=O)(O)O)[C@@H](O)[C@@H]1O	Fructose-1,6-bisphosphatase 1 G27P	enzyme activity	inhibitor				1.52
COc1cccc(C2c3c(ncn(-c4ccccn4)c3=N)Oc3ccc4ccccc4c32)c1 (centres unmarked)	NPSR1	calcium signal	antagonist				5.51
COc1ccc(-c2cc(C(N)=O)ncc2OCc2ccc(F)nc2)c(F)c1	GRM3	ion flux	antagonist				> 10
COc1ccc(C2c3c(ncn(CCCc4ccccc4)c3=N)Oc3ccc4ccccc4c32)cc1OC (centres unmarked)	NPSR1	calcium signal	antagonist				> 30
BrCCCc1ccccc1	TPR	enzyme activity	inhibitor	absorbance			> 100
Clc1ccc(C(c2ccccc2)c2nnnn2CCCCN2CCC(Cc3ccc(Cl)c(Cl)c3)CC2)cc1 (centres unmarked)	SLC6A2	transporter uptake	inhibitor				0.78
CN1c2c(nc(N)[nH]c2=O)NC[C@@H]1CNc1ccc(C(=O)N[C@@H](CCC(=O)O)C(=O)O)cc1	Folate receptor beta (FOLR2, Homo sapiens, UniProt P14207)	cell-free assay		ELISA			0.196
O=C(Oc1cc(O)cc2c1C[C@@H](OC(=O)c1cc(O)c(O)c(O)c1)[C@@H](c1cc(O)c(O)c(O)c1)O2)c1cc(O)c(O)c(O)c1	PTPN12	enzyme activity	inhibitor				0.02
c1ccc(CCC2CCN(CCCCn3nnnc3C(c3ccccc3)c3ccccc3)CC2)cc1	SLC6A2	transporter uptake	inhibitor				0.274
O=C1c2ccccc2-c2cccc3cccc1c23	PTPN12	enzyme activity	inhibitor	fluorescence			> 150
Cc1ccc(C(O)Cn2c(=N)n(CCN3CCCCC3)c3ccccc32)cc1 (centres unmarked)	TPR	enzyme activity	inhibitor				≤ 10
c1ccc(CCCN2CCNCC2)cc1	TPR	enzyme activity	inhibitor	absorbance			34.5
CN1CCN(c2ccc(Nc3ncc4cc(C#N)c(=O)n(C5CCCC5)c4n3)cc2)CC1	Fibroblast growth factor receptor 4 (FGFR4, Homo sapiens, UniProt P22455)	enzyme activity	inhibitor				1.53
CN[C@H]1CC[C@@H](c2ccc(Cl)c(Cl)c2)c2ccccc21	PTPN12	enzyme activity	inhibitor	fluorescence			55
COc1ccc2nc(/N=C3/NC(=O)C(=Cc4ccc(Cl)cc4)S3)sc2c1	Aldo-keto reductase family 1 member A1	enzyme activity	inhibitor	absorbance	pH 7.2		18.3
Fc1ccc(C(c2ccc(F)cc2)c2nnnn2CCCCN2CCN(Cc3ccccc3)CC2)cc1	SLC6A2	transporter uptake	inhibitor				0.16
Cn1ccc(COc2cnc(C(N)=O)cc2-c2ccc(F)cc2)n1	GRM3	ion flux	antagonist				> 10

Compound	target	read-out	mode	method	pH	notes	IC50 [µM]
Nc1nccc2cc(CNC(=O)c3cnn(Cc4ccc(Cn5ccccc5=O)cc4)c3)ccc12	Plasma kallikrein (KLKB1, Homo sapiens, UniProt P03952)	enzyme activity	inhibitor			with preincubation	0.00059
O=c1[nH]c(=S)n(Cc2ccc(Cl)cc2CNCC(F)(F)F)c2cc[nH]c12	Myeloperoxidase (MPO, Homo sapiens, UniProt P05164)	enzyme activity	inhibitor				0.035
Clc1ccc(C(c2ccccc2)c2nnnn2CCCCN2CCN(CC=Cc3ccccc3)CC2)cc1 (centres unmarked)	SLC6A2	transporter uptake	inhibitor				0.985
COc1cc(/C=C2\SC(=O)NC2=O)cc(F)c1OCCNc1nc2c(cnn2C2CCCC2)c(=O)[nH]1	Dual specificity calcium/calmodulin-dependent 3',5'-cyclic nucleotide phosphodiesterase 1B	enzyme activity	inhibitor				0.0151
COc1ccc(-n2cnc3c(c2=N)C(c2cccc(OC)c2)c2c(ccc4ccccc24)O3)cc1 (centres unmarked)	NPSR1	calcium signal	antagonist				4.38
COc1ccc(-c2cc(C(N)=O)ncc2OCc2ccnc(F)c2)c(F)c1	GRM3	ion flux	antagonist				> 10
Clc1ccc2c(c1)N(CCCN1CCN(CCCc3ccccc3)CC1)c1ccccc1S2	TPR	enzyme activity	inhibitor	absorbance			0.75
Nc1ncnc2c1C(c1ccccc1)c1c(ccc3ccccc13)O2 (centres unmarked)	NPSR1	cAMP	antagonist	TR-FRET			7.72
CCN(CC)CCn1c(=N)n(CCOc2ccccc2)c2ccccc21	TPR	enzyme activity	inhibitor				≤ 10
COc1ccc2c(Oc3ccc4c(C(=O)Nc5ccccc5N)cccc4c3)ccnc2c1	Tyrosine-protein kinase Fgr (FGR, Homo sapiens, UniProt P09769)	enzyme activity	inhibitor				> 0.5
C=CC(=O)Nc1cc(Nc2nccc(Nc3cc(Cl)c(F)cc3C(C)(C)O)n2)c(OC)cc1N1CC[C@@H](N(C)C)C1	MAP kinase-interacting serine/threonine-protein kinase 2 (MKNK2, Homo sapiens, UniProt Q9HBH9)	enzyme activity	inhibitor			with preincubation	1.03
O=S1(=O)O[C@@H]2[C@H](O)[C@@H](O)[C@H](O)[C@@H](CO)[C@@H]2O1	bglA (Thermotoga maritima, UniProt Q08638)	enzyme activity	inhibitor		pH 6.8	with preincubation	> 100
COc1ccc(-c2cc(C(N)=O)ncc2OCc2cnc(OC)nc2)c(F)c1	GRM3	ion flux	antagonist				> 10
COc1cccc(C2c3c(ncn(-c4ccc(F)cc4)c3=N)Oc3ccc4ccccc4c32)c1 (centres unmarked)	NPSR1	calcium signal	antagonist				3.48
O=C1c2ccccc2C(=O)c2c(O)c(O)cc(O)c21	PTPN12	enzyme activity	inhibitor				5
O=S(=O)(Nc1nc2cc(Cl)ccc2o1)c1cc(Cl)ccc1Cl	Fructose-1,6-bisphosphatase 1 G27P	enzyme activity	inhibitor				> 100
COc1ccc2nc(/N=C3/NC(=O)C(=Cc4ccc(O)c(OC)c4)S3)sc2c1	Aldo-keto reductase family 1 member A1	enzyme activity	inhibitor	absorbance	pH 7.2		0.61
Cc1ccc(C(=O)Nc2ccc(S(=O)(=O)O)c3cc(S(=O)(=O)O)cc(S(=O)(=O)O)c23)cc1NC(=O)c1cccc(NC(=O)Nc2cccc(C(=O)Nc3cc(C(=O)Nc4ccc(S(=O)(=O)O)c5cc(S(=O)(=O)O)cc(S(=O)(=O)O)c45)ccc3C)c2)c1	PTPN12	enzyme activity	inhibitor	fluorescence			27
COc1cccc(C2c3c(ncn(-c4ccccc4-c4ccccc4)c3=N)Oc3ccc4ccccc4c32)c1 (centres unmarked)	NPSR1	cAMP	antagonist	TR-FRET			38.7
COc1ccc(-c2cc(C(N)=O)ncc2OCc2ccn(C)n2)c(F)c1	GRM3	ion flux	antagonist				> 10
COc1cccc(C2c3c(ncn(-c4cccc(C#N)c4)c3=N)Oc3ccc4ccccc4c32)c1 (centres unmarked)	NPSR1	calcium signal	antagonist				4.38
CCN(CC)CCn1c(=N)n(CC(O)c2ccc(Cl)c(Cl)c2)c2ccccc21 (centres unmarked)	TPR	enzyme activity	inhibitor				≤ 10
CCCc1ccccc1	TPR	enzyme activity	inhibitor	absorbance			> 100
Clc1ccc(C(c2ccccc2)c2nnnn2CCCCN2CCN(CCCc3ccccc3)CC2)cc1 (centres unmarked)	SLC6A2	transporter uptake	inhibitor				0.745
N=c1n(CCN2CCCCC2)c2ccccc2n1CC(O)c1ccc(Cl)c(Cl)c1 (centres unmarked)	TPR	enzyme activity	inhibitor				≤ 10
ClCCOC1c2ccccc2CCc2ccccc21	TPR	enzyme activity	inhibitor	absorbance			29.7
